One assay deals with HT-29. The experiment in a line: Cytotoxicity against human HT-29 cells after 48 hrs by MTT assay. It counts as functional, cell-based. The conditions noted are these: HT-29, 48 h. The procedure, abridged:
(§1)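 Cells grown in DMEM with 10% FBS at 37 °C under humidified 5% CO2. HeLa seeded at 3,000/well and HT29 at 12,500/well, then allowed 24 h before exposure to varying compound concentrations for 48 h. Viability read by MTT; IC50 values derived from duplicate experiments.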
A general note: Formazan colour is commonly taken as a measure of viable cells.

For another assay, the system named is HeLa. The experiment in a line: Cytotoxicity against human HeLa cells after 48 hrs by MTT assay. Type of assay: functional, cell-based. The procedure, abridged: as §1

Broadly, the IC50 is the concentration needed to halve the response being measured. A high value points to a need for much substance.

A value given as a limit tells only on which side of the number the result lay.

As for `CO[C@@H]1[C@@H](OC)[C@H](C)O[C@@H](O[C@@H]2C[C@@H]3CC[C@@H](C)[C@H](O)C[C@@](C)(CC/C=C/C=C\Br)OC(=O)C[C@](O)(C2)O3)[C@@H]1OC`, the values for the IC50 in the assay on HT-29 and with HeLa were greater than 100 µM and 53 µM, respectively.
The corresponding values for `CO[C@@H]1[C@@H](OC)[C@H](C)O[C@@H](O[C@@H]2C[C@H]3O[C@@](O)(C2)[C@@H](C)C(=O)O[C@@H](/C=C/C=C/Br)C[C@@H](C)/C=C\C[C@H](O)[C@@H]3C)[C@@H]1OC` are 38 µM and 33 µM.
The corresponding values for `CCCC(=O)N[C@@H](C(C)C)[C@@H](CC(=O)O[C@@H]1COC(=O)c2csc(n2)[C@@H]([C@@](C)(O)CC)OC(=O)[C@@H](C)[C@H](CCCC(C)(Cl)Cl)OC(=O)c2csc1n2)OC(C)=O` [LYNGBYABELLIN J] are 0.054 µM and 0.041 µM.
Consider `CO[C@@H]1[C@@H](OC)[C@H](C)O[C@@H](O[C@@H]2C[C@@H]3CC[C@@H](C)[C@H](O)C[C@@](C)(CC/C=C/C=C/Br)OC(=O)C[C@](O)(C2)O3)[C@@H]1OC`, for which the half-inhibitory concentration (IC50) worked out at 13 µM in the assay with HT-29 and 9.3 µM in the assay on HeLa.
For `CO[C@@H]1[C@@H](OC)[C@H](C)O[C@@H](O[C@@H]2C[C@H]3O[C@@](O)(C2)[C@H](C)C(=O)O[C@@H](/C=C/C=C/Br)C[C@@H](C)/C=C\C[C@H](O)[C@@H]3C)[C@@H]1OC` [LYNGBYALOSIDE], in that order: 37 µM and 35 µM.
Consider `CC(C)[C@@H]1NC(=O)CNC(=O)[C@@H]2CSC(=N2)[C@H](C(C)(C)O)OC(=O)C(C)(C)[C@H](CCCC(C)(Cl)Cl)OC(=O)c2csc1n2` [LYNGBYABELLIN B], for which the half-inhibitory concentration (IC50) with HT-29 worked out at 1.1 µM; in the assay on HeLa, 0.71 µM.
For `CC[C@H](C)[C@@H]1NC(=O)CNC(=O)c2csc(n2)[C@H](C(C)(C)O)OC(=O)C(C)(C)[C@H](CCCC(C)(Cl)Cl)OC(=O)c2csc1n2` [LYNGBYABELLIN A], in that order: 0.047 µM and 0.022 µM.
For `CC[C@H](C)[C@@H]1NC(=O)CNC(=O)c2csc(n2)[C@H](C(C)C)OC(=O)C(C)(C)[C@H](CCCC(C)(Cl)Cl)OC(=O)c2csc1n2` [27-DEOXYLYNGBYABELLIN A], in that order: 0.012 µM and 0.0073 µM.

(Values after ChEMBL document CHEMBL1221344, “Cytotoxic halogenated macrolides and modified peptides from the apratoxin-producing marine cyanobacterium Lyngbya bouillonii from Guam” (J Nat Prod, 2010).)
